Screens (PubChem BioAssay)
Shown are actives, neighbours in structure and some others; about 1.3% of the full set was active somewhere.
XiGFP reactiv = activators of inactive X chromosome reactivation, primary screen, imaging, XiGFP fibroblasts, GFP high-content imaging, set 2. 360,000 tested, 0.055% active. XiGFP mouse fibroblasts, % GFP-positive cells imaging, 3 d; cells co-treated with 5-aza-dC sensitizer; scaled so ellipticine positive control = 100%. AID 743238, 2013. activation, % at 7.58 µM;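 active = mean normalized replicate activation at least 10% and every replicate at or above 10%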
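Material: XiGFP fibroblasts, SV40-immortalized; Buffer or medium: DMEM containing 5-aza-dC; Compound dosing: single point; Times: 3 days compound exposure.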
RAD54 branch = inhibitors of human RAD54 branch migration, primary screen, biochemical, fluorescence, single point | inhibition, % at 10.4 µM | DNA repair and recombination protein RAD54-like (Homo sapiens), Q92698 | 360,000 tested, 0.14% active | RAD54 Holliday junction branch migration, FAM/BHQ fluorescence;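 active = mean normalized replicate activity at least 40 and at least half of replicates scoring 40 or more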;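 also: inhibitors cause a drop in the FAM fluorescence signal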
Target sequence (Q92698 whole entry, looked up): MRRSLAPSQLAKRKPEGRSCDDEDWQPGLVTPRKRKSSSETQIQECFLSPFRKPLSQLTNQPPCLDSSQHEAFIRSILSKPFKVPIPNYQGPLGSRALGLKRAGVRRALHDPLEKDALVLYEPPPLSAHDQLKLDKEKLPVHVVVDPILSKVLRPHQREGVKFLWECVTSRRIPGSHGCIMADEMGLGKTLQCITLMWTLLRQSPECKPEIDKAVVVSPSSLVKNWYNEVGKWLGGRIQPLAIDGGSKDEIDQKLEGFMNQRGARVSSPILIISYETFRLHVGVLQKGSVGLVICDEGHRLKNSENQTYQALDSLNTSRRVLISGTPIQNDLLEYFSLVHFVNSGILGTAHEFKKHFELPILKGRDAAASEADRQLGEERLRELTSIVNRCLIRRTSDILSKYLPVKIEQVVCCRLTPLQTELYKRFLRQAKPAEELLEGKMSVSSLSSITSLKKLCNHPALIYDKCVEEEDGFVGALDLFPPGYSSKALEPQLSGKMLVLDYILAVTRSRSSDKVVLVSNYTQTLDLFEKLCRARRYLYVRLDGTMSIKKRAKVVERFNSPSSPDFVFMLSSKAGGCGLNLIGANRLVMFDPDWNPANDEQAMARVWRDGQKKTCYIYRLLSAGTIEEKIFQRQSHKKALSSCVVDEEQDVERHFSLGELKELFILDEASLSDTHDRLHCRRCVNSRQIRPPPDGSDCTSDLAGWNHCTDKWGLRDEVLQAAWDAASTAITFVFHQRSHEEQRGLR
RAD52 inh = RAD52 DNA annealing inhibitors, primary screen, biochemical, FRET, single point, set 2; recombinant RAD52 DNA annealing, FRET fluorescence; inhibition, % at 18.7 µM; 360,000 tested, 0.46% active;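 active = every replicate showing at least 50% inhibition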
Casp6 inh = human caspase-6 inhibitors, primary screen, biochemical, VEID-R110 fluorescence, single point, set 2. inhibition, % at 12.5 µM. 350,000 tested, 0.53% active. AID 686996, 2013. P55212. purified caspase-6, Z-VEID-R110 cleavage fluorescence;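 active = mean inhibition across replicates at least about 35%, with every replicate also reaching that limit, limit read from the data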
S100A4 inh HTS = inhibitors of S100A4-myosin IIA peptide binding, primary screen, biochemical, fluorescence polarization, TAMRA-MyoIIA peptide; AID 652163, 2013; inhibition, % at 10.7 µM; 360,000 tested, 0.14% active; Protein S100-A4 (Homo sapiens), P26447;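 active = mean inhibition of at least 70% across replicates, with every replicate also reaching that level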
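incubation = readout 5 min after mixing, signal stable up to 60 min | system = S100A4 monomer protein | buffer or medium = HEPES pH 7.2 with CaCl2, KCl, NaCl, DTT, Triton | benchmarks = neutral control DMSO, positive control TFP | also added = fluorescent myosin IIA peptide, 5 nM | compound dosing = one concentration per compound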
AF4-AF9 inh = inhibitors of AF4 peptide binding to AF9, primary screen, biochemical, AlphaScreen, biotin-AF4 peptide, FLAG-AF9, single point | Protein AF-9 (Homo sapiens), P42568 | inhibition, % at 10 µM | 350,000 tested, 0.47% active | AID 651704, 2012;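 active = every replicate reaching a set inhibition limit, whatever the replicate mean, cut at about 25% in these data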
Of the large screens only hits and unclear results are named; the others gave an inactive call.

COc1ccc2c3c([nH]c2c1)[C@@H](CO)N(C(C)=O)CC31CCN(C(=O)c2ccc3c(c2)OCO3)CC1	AF4-AF9 inh 25 (no result: RAD54 branch)
COc1ccc(NCc2ccc(OC)c(Cn3ccnc3)c2)c(OC)c1	AF4-AF9 inh 33.6
COc1ccccc1/C=N/Nc1cc(N(C)C)nc(N(C)C)n1	AF4-AF9 inh 29 (no result: RAD54 branch)
C[C@H](CO)N1C[C@H](C)[C@@H](CN(C)Cc2ccc(Cl)c(Cl)c2)OCCCC[C@H](C)Oc2ccc(N(C)C)cc2C1=O	AF4-AF9 inh 42.7 (no result: RAD54 branch)
CC(=O)N1CCc2c(sc(NC(=O)Cc3ccccc3)c2C(N)=O)C1	Casp6 inh 67
COc1ccccc1CNC(=O)c1cc(C2CC2)nc2c1cnn2C(C)C	none
CC1CCN(C(=O)Cn2c(=O)oc3cc(S(=O)(=O)N4CCCCC4)ccc32)CC1	none
O=C(c1cc(O)c(O)c([N+](=O)[O-])c1)c1ccccc1F	AF4-AF9 inh 26
CCN(C(=O)COC(=O)/C=C/c1ccccc1[N+](=O)[O-])C1CCS(=O)(=O)C1 (stereo not given)	none (no result: RAD54 branch)
O=C(O)c1cccc(N2C(=O)/C(=C/c3ccc(SCc4ccc(Cl)cc4)o3)SC2=S)c1	Casp6 inh 72.4 (no result: RAD54 branch)
COc1ccc(NC(=O)N2CCCCN3[C@@H](CO)[C@H](c4ccc(C#Cc5ccccc5)cc4)[C@@H]3C2)cc1	RAD52 inh 69 (no result: XiGFP reactiv)
Cc1c2cc(O)c(=O)cc-2oc2cc(O)c(O)cc12	Casp6 inh 92.5, S100A4 inh HTS 180.1 (no result: XiGFP reactiv)
CC(C)CN(C(=O)COC(=O)/C=C/c1ccccc1)C1CCS(=O)(=O)C1 (stereo not given)	Casp6 inh 39
COc1cccc(C(=O)OC(C)C(=O)NCC2CCCCC2)c1 (stereo not given)	Casp6 inh 36
CC(C)(C)S(=O)N1Cc2cc(C(=O)O)nc(-c3cccc(-c4cc5ccccc5o4)c3)c2[C@H]1CCO (stereo not given in full)	Casp6 inh 35.7
COc1ccc(C#Cc2ccc3c(c2)[C@]2(C(=O)N3)[C@H](C(=O)N3CCN(c4ncccn4)CC3)[C@H]3C(=O)O[C@H](c4ccccc4)[C@H](c4ccccc4)N3[C@@H]2c2ccc(OCCO)cc2)cc1	none (no result: XiGFP reactiv)
Cn1c2ccccc2c2cc(/C=N/NC(=O)c3cc(O)ccc3O)ccc21	Casp6 inh 48.2
Cc1ccc(NC(=O)CSc2nnc(Cc3csc(C)n3)o2)c(C)c1	Casp6 inh 62 (no result: RAD54 branch)
CC(=O)Nc1cc(-c2ccc(C(=O)N3CCOCC3)cc2)cn2c(-c3ccc(F)c(Cl)c3)cnc12	none
Cc1ccc(-c2ccc3c(c2)O[C@@H](CN(C)Cc2ccc(C(=O)O)cc2)[C@@H](C)CN([C@H](C)CO)S3(=O)=O)cc1	none
O=C(C[C@H]1CC[C@H](NC(=O)c2ccccn2)[C@H](CO)O1)NCc1cccc(F)c1	none
COc1ccc(NC(=O)N(C)C[C@H]2OCCCC[C@@H](C)Oc3ccc(N(C)C)cc3C(=O)N([C@H](C)CO)C[C@H]2C)cc1	none
CC(=O)Nc1cccc(-c2ccnc3c2CC(C(=O)NCc2ccc(N(C)C)cc2)O3)c1 (stereo not given)	AF4-AF9 inh 31
CCOC(=O)c1ccc(NC(=O)/C=C/c2cccs2)cc1	none (no result: RAD54 branch)
COc1cc(OC)c2c(-c3ccccc3)cc(=O)oc2c1C(CC(=O)N1CCCC1)c1ccc2c(c1)OCO2 (stereo not given)	none
CN(C)CC#Cc1ccc([C@@H]2[C@H](CO)N3CCCCN(C(=O)Nc4ccccc4F)C[C@@H]23)cc1	none
CC1(C)Cc2c(sc(NC(=O)c3ccco3)c2C(=O)O)CO1	Casp6 inh 37 (no result: XiGFP reactiv)
C[C@H]1CN([C@@H](C)CO)C(=O)c2c(c3ccccc3n2C)-c2ccccc2CO[C@H]1CN(C)CC1CC1	none
CC(=O)c1cc(O)c2ccccc2c1O	Casp6 inh 38
COC(=O)C1=CO[C@@H](O[C@@H]2O[C@H](CO)[C@@H](O)[C@H](O)[C@H]2O)C2C1CC(O)O[C@H]2C (stereo not given in full)	none
C[C@@H]1CN([C@H](C)CO)C(=O)Cc2cc(NS(=O)(=O)c3cccs3)ccc2O[C@@H]1CN(C)Cc1ccc(Cl)c(Cl)c1	none
O=[N+]([O-])c1ccc(N2CCN(c3ccc(F)cc3)CC2)cc1	none
Cc1ccc2c(c1)c(/C=C/c1cc[n+](C)cc1)c(C)n2C	XiGFP reactiv 105.8
Cc1c(C(=O)N(Cc2ccccc2)C2CCS(=O)(=O)C2)oc2ccccc12 (stereo not given)	AF4-AF9 inh inconclusive
O=C(Nc1ccccc1)C1=C[C@@H](c2ccc3c(c2)Cc2ccccc2-3)C[C@@H](OCCCCO)O1	RAD52 inh 52.4 (no result: XiGFP reactiv)
C[C@H](CO)N1C[C@H](C)[C@H](CN(C)Cc2ccc(C(F)(F)F)cc2)Oc2ccc(NS(=O)(=O)c3cn(C)cn3)cc2CC1=O	none
CN(C)c1cccc(/C=C(\C#N)c2ccccc2)c1	AF4-AF9 inh 26
C[C@@H]1CN([C@H](C)CO)C(=O)c2cc(Br)cnc2O[C@H]1CN(C)CC1CCCC1	Casp6 inh 62
CCCC[C@@H]1CNC(=O)C(=O)N1CCCCC1CCCCC1	none (no result: RAD54 branch)
COCC(=O)Nc1ccc2c(c1)OC[C@@H](C)N(C(=O)Cc1cccnc1)C[C@H](C)[C@@H](OC)CN(C)C2=O	none
Cc1cc(=O)c2c(N(C)C)cccc2[nH]1	AF4-AF9 inh 31.6
O=C(O)c1cc(-c2ccco2)nn1-c1ccc(Cl)cc1	Casp6 inh 50.5 (no result: RAD54 branch)
C[C@H]1CN([C@@H](C)CO)C(=O)c2cc(NC(=O)CCC(F)(F)F)ccc2O[C@@H]1CN(C)S(C)(=O)=O	none
CCCCCCCCC(=O)c1c(OC)oc(C=O)cc1=O	Casp6 inh 72
CNC[C@H]1Oc2ccc(NC(C)=O)cc2C(=O)N(C)C[C@H]1C	none (no result: RAD54 branch, RAD52 inh, Casp6 inh, S100A4 inh HTS, AF4-AF9 inh)
CC(C)CN1C(=O)NC2(CCCc3ccccc32)C1=O (stereo not given)	Casp6 inh 40
CCCCn1c(N)c(N(CCC(C)C)C(=O)COC(=O)c2ccc([N+](=O)[O-])s2)c(=O)[nH]c1=O	Casp6 inh 95
Cc1cc2oc(=O)cc(-c3cc4ccccc4o3)c2cc1O	none
O=C(Cc1ccccn1)N[C@H]1C=C[C@@H](CC(=O)N2CCCCC2)O[C@@H]1CO	none
O=C(N/N=C/c1ccc(O)c(O)c1)N/N=C/c1ccc(O)c(O)c1	Casp6 inh 75
COc1ccccc1NC(=O)N1CCCCN2[C@H](C1)[C@H](c1ccc(C#CC3CC3)cc1)[C@@H]2CO	none (no result: XiGFP reactiv)
O=C(C[C@@H]1CC[C@H](NC(=O)CCN2CCCCC2)[C@H](CO)O1)NCc1ccc(Cl)c(Cl)c1	none
CN(C)CCCNC(=O)C[C@@H]1CC[C@H](NS(=O)(=O)c2ccc(F)cc2)[C@@H](CO)O1	none
Cc1ccc(C)c(OCCCCN2CCCCC2)c1	none
Cc1cc(C)c2nc3sc(=Cc4ccc(-c5ccccc5C(=O)O)o4)c(=O)n3c2c1	none (no result: Casp6 inh)
O=C1CC(SC(=S)C2CCCC2=O)C(=O)N1 (stereo not given)	Casp6 inh 49.2 (no result: RAD54 branch)
C[C@@H]1CN([C@@H](C)CO)C(=O)Cc2cc(NC(=O)CCCN(C)C)ccc2O[C@H]1CN(C)Cc1ccc(Oc2ccccc2)cc1	RAD52 inh 91, AF4-AF9 inh 39
